33 molecules from PubChem BioAssay AID588810 (Broad Institute, 2011) can be followed below.

Several values for one entry are separate records, joined by “and”; a condition that tells them apart may be missing. Equal values may be shown once. Results filed as inconclusive are left out. Activity calls are given as the source filed them.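 How the source made its calls: active means rising curve reaching 40% of the stimulating control's effect at or below the top valid tested dose; inconclusive means flat curve between 30 and 70% of control, or poor fit; inactive means falling curves and all the rest.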

Sequence of Scavenger receptor class B member 1 (Mus musculus) (Q61009 whole entry, looked up): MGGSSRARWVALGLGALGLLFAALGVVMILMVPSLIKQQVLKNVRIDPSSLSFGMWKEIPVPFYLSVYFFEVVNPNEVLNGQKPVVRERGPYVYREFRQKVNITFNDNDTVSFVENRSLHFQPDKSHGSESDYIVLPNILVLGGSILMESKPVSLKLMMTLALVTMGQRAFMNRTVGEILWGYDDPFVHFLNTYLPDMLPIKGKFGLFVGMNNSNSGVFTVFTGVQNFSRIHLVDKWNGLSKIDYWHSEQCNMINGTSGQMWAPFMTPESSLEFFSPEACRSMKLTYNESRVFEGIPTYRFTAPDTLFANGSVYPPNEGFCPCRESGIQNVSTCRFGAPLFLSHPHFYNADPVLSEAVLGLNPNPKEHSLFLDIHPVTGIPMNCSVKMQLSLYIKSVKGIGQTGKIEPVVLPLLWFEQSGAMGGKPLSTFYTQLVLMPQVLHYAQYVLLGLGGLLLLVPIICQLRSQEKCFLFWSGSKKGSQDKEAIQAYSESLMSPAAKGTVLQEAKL

The assay has as its target Scavenger receptor class B member 1 (Mus musculus) (UniProt Q61009). The assay can be described thus: increase of Alexa488-HDL binding at mSR-BI cells – ldlA[mSR-BI] cells, powder samples, set 2, orthogonal assay for SR-BI HDL uptake inhibitor project, dose response (AID 588810). To be noted: ldlA[mSR-BI] CHO cells, Alexa488-HDL binding fluorescence, 3 h. The method in brief:
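Test system: mouse SR-BI-expressing ldlA CHO cells / Medium: F12, 0.5% BSA, 25 mM HEPES pH 7.4 / Reagent: 10 µg/mL Alexa488-labeled HDL / Doses: dose series of compound / Times: 3 h exposure at 37 °C / Signal: bottom-read fluorescence after two PBS washes / Benchmarks: positive control BLT-1 1 µM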
In the case of `COc1c(NC(=O)C(=O)c2ccc(OCCN3CCOCC3)c3ccccc23)cc(C(C)(C)C)cc1NS(C)(=O)=O`, the AC40 was 1640 nM.
The same measure for `CCC(=O)N1CCc2cc(-c3csc(NC(=O)c4ccco4)n3)ccc21`: 312 nM and 2270 nM; for `CCC(=O)N1CCc2cc(-c3csc(NC(=O)c4cccc(OC(F)(F)F)c4)n3)ccc21`: 943 nM; for `COc1ccc(-c2nnn(CC(=O)N(C3CCCCC3)C(C)C(=O)NC3CCCC3)n2)cc1OC` (stereo not drawn): 437 nM.
The same measure for `COc1ccc(-c2nnn(CC(=O)N(CC(=O)N(C)C3CCCC3)C3CCCCC3)n2)cc1OC`: 4950 nM; for `C[C@@H]1CN([C@H](C)CO)C(=O)c2cc(NC(=O)Cc3cn(C)c4ccccc34)ccc2O[C@H]1CN(C)S(=O)(=O)c1ccc(Cl)cc1`: 73.3 nM; for `O=C(Nc1nc(-c2ccc3c(c2)CCN3)cs1)c1ccco1`: 295 nM.
As to `COc1ccc(-c2cc(CC(=O)N(C3CCCCC3)C(C)C(=O)NC3CCCC3)no2)cc1OC` (stereo not drawn), the AC40 was 145 nM.
As for `CCNC(=O)N1CCc2cc(-c3csc(NC(=O)c4cc(OC)cc(OC)c4)n3)ccc21`, the figure is 12.7 nM.
The same measure for `CCC(=O)N1CCc2cc(-c3csc(NC(=O)c4cc(OC)c(OC)c(OC)c4)n3)ccc21`: 22.2 nM.
As for `CCC(=O)N1CC(C)(C)c2cc(-c3csc(NC(=O)c4cc(OC)cc(OC)c4)n3)ccc21`, the figure is 6.07 nM.
`CCC(=O)N1CCc2cc(-c3csc(NCc4cc(OC)cc(OC)c4)n3)ccc21`: the AC40 is 912 nM.
The same measure for `C[C@H](C(=O)NC1CCCC1)N(C(=O)Cn1nnc(-c2ccc3c(c2)OCO3)n1)C1CCCCC1`: 169 nM; for `CCC(=O)Nc1ccc(-c2csc(NC(=O)c3cccc(OC)c3)n2)cc1`: 347 nM.
As to `C[C@@H](C(=O)NC1CCCC1)N(C(=O)Cn1nnc(-c2ccc3c(c2)OCO3)n1)C1CCCCC1`, the AC40 is 4690 nM.
For `COCC(=O)N1CCc2cc(-c3csc(NC(=O)c4cc(OC)cc(OC)c4)n3)ccc21`, the AC40 is 21.8 nM.
The same measure for `COc1ccc(-c2nc(CC(=O)N(C3CCCCC3)C(C)C(=O)NC3CCCC3)co2)cc1OC` (stereo not drawn): 1360 nM.
Turning to `COc1ccc(-c2nnn(CC(=O)N(CC(=O)N3CCCCC3)C3CCCCC3)n2)cc1OC`, the AC40 was 11800 nM.
As for `Cc1ccc2oc(-c3cccc(NC(=O)c4cc(-n5cnnc5)ccc4Cl)c3)nc2c1`, the figure is > 80000 nM (inactive).
The same measure for `CCC(=O)N1CCc2cc(-c3csc(NC(=O)c4ccc(F)c(OC)c4)n3)ccc21`: 358 nM; for `COc1ccc(-c2nnn(CC(=O)N(CC(=O)NC3CCCC3)C3CCCCC3)n2)cc1OC`: 231 nM.
The same measure for `O=C(CN(C(=O)Cn1nnc(-c2ccc3c(c2)OCO3)n1)C1CCCCC1)NC1CCCC1`: 337 nM; for `COc1cc(OC)cc(C(=O)Nc2nc(-c3ccc4c(c3)CCN4C(=O)CN(C)C)cs2)c1`: 232 nM.
In the case of `CCC(=O)N1CCc2cc(-c3csc(NC(=O)c4cc5ccccc5o4)n3)ccc21`, the AC40 was 1580 nM.
For `CCC(=O)N1CCc2cc(-c3csc(NC(=O)c4cc(OC)cc(OC)c4)n3)ccc21`, the AC40 was 382 nM.
`COC(=O)N1CCc2cc(-c3csc(NC(=O)c4cc(OC)cc(OC)c4)n3)ccc21`: the AC40 is 324 nM.
As to `COc1cc(OC)cc(C(=O)Nc2nc(-c3ccc4c(c3)CCN4C(C)=O)cs2)c1`, the AC40 was 371 nM.
Turning to `CCC(=O)n1ccc2cc(-c3csc(NC(=O)c4cc(OC)cc(OC)c4)n3)ccc21`, the AC40 was 672 nM.
The same measure for `CC(=O)N1CCc2cc(-c3nc(NC(=O)c4cccc(OC(F)(F)F)c4)sc3C)ccc21`: 488 nM; for `CCC(=O)N1CCc2cc(-c3csc(NC(=O)c4cccc(OC)c4)n3)ccc21`: 454 nM; for `CC(C(=O)NC1CCCC1)N(C(=O)Cn1nnc(-c2ccc3c(c2)OCO3)n1)C1CCCCC1` (stereo not drawn): 214 nM.
As for `COc1cc(OC)cc(C(=O)Nc2nc(-c3ccc4c(c3)CCN4C(=O)OC(C)(C)C)cs2)c1`, the figure is 24.5 nM; as for `CCC(=O)N1CC(C)(C)c2cc(-c3csc(NC(=O)c4ccco4)n3)ccc21`, 57.1 nM.
